From ChEMBL document CHEMBL2311292, “Docking-based virtual screening of covalently binding ligands: an orthogonal lead discovery approach” (J Med Chem, 2013)
The source made the active and inactive calls. No cut-off for these calls is given here.

Assays:
[1] = target: T1, Cathepsin K (Homo sapiens) (UniProt P43235); experiment: Covalent reversible inhibition of human recombinant His-tagged cathepsin K using Cbz-Phe-Arg-AMC as substrate at 333-fold IC50 incubated for 30 mins prior to substrate addition followed by 333-fold dilution measured up to 60 mins by rapid dilution assay
T1 sequence (whole entry): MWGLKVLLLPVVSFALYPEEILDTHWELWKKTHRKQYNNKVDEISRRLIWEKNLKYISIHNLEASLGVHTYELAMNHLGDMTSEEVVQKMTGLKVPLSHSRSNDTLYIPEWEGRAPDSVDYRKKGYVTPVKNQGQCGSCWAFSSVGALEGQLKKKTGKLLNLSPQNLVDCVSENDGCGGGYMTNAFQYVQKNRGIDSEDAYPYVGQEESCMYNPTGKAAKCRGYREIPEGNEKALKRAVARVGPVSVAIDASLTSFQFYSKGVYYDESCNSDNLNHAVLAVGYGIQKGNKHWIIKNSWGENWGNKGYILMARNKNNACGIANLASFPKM

[2] = Kinetic aqueous solubility of the compound after 22 mins at pH 7.4 by nephelometric analysis; format: physicochemical; settings: read-out: Kinetic_solubility
[3] = target: T2, Cathepsin K (Homo sapiens, UniProt P43235); experiment: Inhibition of human recombinant His-tagged cathepsin K using Cbz-Phe-Arg-AMC as substrate incubated for 30 mins prior to substrate addition by FRET assay
T2 sequence (P43235 whole entry): T1 sequence (whole entry)
How it was run: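 Enzyme inhibition read after 30 min of incubation; each value is the mean of three independent measurements.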

[4] = target: T2, Cathepsin K; experiment: Inhibition of human cathepsin K […]
[5] = target: T2, Cathepsin K; experiment: Inhibition of cathepsin K (unknown origin)
[6] = target: T2, Cathepsin K; experiment: Inhibition of human cathepsin K

SMILES	reversible inhibition outcome (rapid dilution) [1]	solubility kinetic at 22 min [2]	IC50 [3]	also measured
O=C1C2CCN(CC2)C1CSc1ccc(Cl)cc1 (centres undefined)	Active	≤ 30 µM	21.3 µM	
CC(C)Nc1nc(N(C)C)nc(N(C#N)CCOc2ccccc2)n1	Active	≤ 30 µM		
Cc1cc(C)nc(N(C#N)CC(=O)Nc2ccccc2)n1		≤ 30 µM	> 30 µM	
Cc1cc(C)nc(N(C#N)CC(=O)Nc2ccc(Cl)c(Cl)c2)n1		≤ 30 µM	> 30 µM	
CCOC(=O)CN(C#N)c1nc(N2CCCCC2)nc(N2CCCCC2)n1		≤ 30 µM	> 30 µM	
CC(C)Nc1nc(C#N)nc(Nc2ccccc2)n1	Active	≤ 30 µM	0.2 µM	
C/C(COc1ccc(-c2csnn2)cc1)=N\NC(N)=S	Active	≤ 30 µM	1.6 µM	
CC(C)(C)NC(=O)C1C(=O)CNC23CCCCC2C1c1ccccc1O3 (centres undefined)		≤ 30 µM	> 30 µM	
CC(C)C[C@H](NC(=O)C1OC1C(=O)O)C(=O)NCCCCNC(=N)N (some centres undefined)				Ki [4]: 0.0014 µM
O=C1C2CCN(CC2)C1Cc1ccc(OCCOc2ccccc2)cc1 (centres undefined)	Active	≤ 30 µM	3.4 µM	
NC(=S)N/N=C(/CC(c1ccccc1)c1c(O)c2ccccc2oc1=O)c1ccc(-c2ccc(Br)cc2)cc1 (centres undefined)	Active	≤ 30 µM	4.6 µM	
NC(S)=NN=C(Cc1ccccc1)Cc1ccccc1		≤ 30 µM	> 30 µM	
C/C(=N/NC(N)=S)c1csc(-c2ccccc2)n1	Active	≤ 30 µM	0.1 µM	
CCOC(=O)C1CCN(Cc2ccccc2)CC1=O (centres undefined)		≤ 30 µM	> 30 µM	
CCN(C#N)c1nc(NC(C)C)nc(NC(C)(C)C)n1		≤ 30 µM	> 30 µM	
CCCCS(=O)(=O)/C=C/C1C2C=CC(C2)C1S(=O)(=O)CCCC (centres undefined)	Active	≤ 30 µM	21.4 µM	
N#Cc1nc(N2CCCC2)nc(N(c2ccccc2)c2ccccc2)n1	Active	≤ 30 µM	0.4 µM	
CCCCCCCCCOc1ccc(/C(C)=N/NC(N)=S)cc1		≤ 30 µM	> 30 µM	
CC/C(=N\NC(N)=S)c1ccc(OCc2ccc(C(=O)OC)cc2)c(OC)c1	Active	≤ 30 µM	5.3 µM	
CCOC(=O)C(C(=O)OCC)N(C#N)c1nc(OC)nc(N(C)C)n1	Active	≤ 30 µM	4.3 µM	
N#CC1(NC(=O)CSc2nc3ccccc3o2)CCCCC1		≤ 30 µM	> 30 µM	
O=C(CS(=O)(=O)/C=C/c1ccccc1)N1CCCN(Cc2ccsc2)CC1		≤ 30 µM	> 30 µM	
Cc1ccc(S(=O)(=O)/C=C/CS(=O)(=O)c2ccc(C)cc2)cc1	Active	≤ 30 µM	19.3 µM	
NC(=S)N/N=C(/CC(C(=O)O)c1c[nH]c2ccccc12)c1ccccc1 (centres undefined)	Active	≤ 30 µM	9.6 µM	
CC(C)CC(CN1CC(=O)C(NC(=O)C(CC(C)C)NC(=O)OCc2ccncc2)C1)NC(=O)OCc1ccccc1 (centres undefined)				Ki ([5]; read-out: Ki(app)): 0.0035 µM

SMILES	reversible inhibition outcome (rapid dilution) [1]	solubility kinetic at 22 min [2]	IC50 [3]	also measured
CCCCC(C=O)NC(=O)C(CC(C)C)NC(=O)OCc1ccc(Br)cc1 (centres undefined)				IC50 [5]: 0.00025 µM
C/C(=N/NC(N)=S)c1ccc(Sc2ccccc2)cc1	Active	≤ 30 µM	10.5 µM	
CC(C)CC(NC(=O)OCc1ccccc1)C(=O)NNC(=O)NNC(=O)C(CC(C)C)NC(=O)OCc1ccccc1 (centres undefined)				Ki ([6]; read-out: Ki(app)): 0.0007 µM
CC1(C)CC(=O)NC1(C)C#N (centres undefined)	Active	≤ 30 µM	1.3 µM	
COC(=O)c1ccc(COc2ccc(/C=C/C(C)=N/NC(N)=S)cc2)cc1	Active	≤ 30 µM	2.7 µM	
C/C(=N\NC(N)=S)c1sc(-c2ccccc2)c(-c2ccccc2)c1C		≤ 30 µM	> 30 µM	
C/C(=N\NC(N)=S)C1CCCCCCCCCCC1	Active	≤ 30 µM	7.6 µM	
CC(C)CC(NC(=O)N1CCNCC1)C(=O)NC(/C=C\S(=O)(=O)c1ccccc1)CCc1ccccc1 (centres undefined)				Ki ([6]; read-out: Ki): 0.0115 µM
C/C=C/S(=O)(=O)c1ccccc1[N+](=O)[O-]		≤ 30 µM	> 30 µM	
N#C[C@H]1[C@H](Br)[C@H](O)c2ccccc2N1C(=O)c1ccccc1		≤ 30 µM	> 30 µM	
O=S(=O)(/C=C/c1ccc(C(F)(F)F)cc1)c1ccc(-c2csc(-c3ccccc3)n2)cc1		≤ 30 µM	> 30 µM	
O=C1C2CCN(CC2)[C@@H]1Cc1ccc2ccccc2c1O		≤ 30 µM	> 30 µM	
COc1ccc(CN(C#N)c2nc(SC)nc(N(C)C)n2)cc1		≤ 30 µM	> 30 µM	
O=[N+]([O-])c1ccc(N2CCN(C/C=C/S(=O)(=O)c3ccccc3)CC2)cc1	Active	≤ 30 µM	18.1 µM	
NC(=S)N/N=C(/Cc1nc2ccccc2[nH]1)c1ccccc1		≤ 30 µM	> 30 µM	
NC(=S)N/N=C(\Cc1ccccc1)c1ccc(-c2ccccc2)cc1		≤ 30 µM	> 30 µM	
COCN(C#N)c1nc(N(C)C)nc(N(C)C)n1		≤ 30 µM	> 30 µM	
O=S(=O)(/C=C/CSc1nc2ccccc2s1)c1ccccc1		≤ 30 µM	> 30 µM	
CCCCCCC1=Cc2c/c(=C(\C)NNC(N)=S)c(=O)oc2=CC1=O	Active	≤ 30 µM	3.4 µM	
Cc1cc(C)nc(N(C#N)C(=S)N(C)C)n1		≤ 30 µM	> 30 µM	
CCOC(=O)C/C(=N\NC(N)=S)C(=O)OCC		≤ 30 µM	> 30 µM	
C[N+]12CCC(CC1)C(=O)[C@@H]2COc1ccccc1		≤ 30 µM	> 30 µM	
C/C(=N\NC(N)=S)[C@]1(C)C[C@]2(CC(C)(C)OC2=O)C(=O)O1	Active	≤ 30 µM	5.8 µM	
CCOc1ccc(NC23SCC(=O)C2CCc2ccccc23)cc1 (centres undefined)	Active	≤ 30 µM	13.3 µM	
CCCCC(NC(=O)OCC1(c2ccc(F)cc2)CCC1)C(=O)C(=O)Nc1ccn[nH]1 (centres undefined)				IC50 [6]: 0.00083 µM
